{"source": "paper PMC11070865", "about": "(Heliyon, 2024)", "key": {"[1]": {"test_system": "human gastric adenocarcinoma cell line (AGS cells)", "details": "read-out: IC50 against AGS cells; cited from earlier work"}, "[2]": {"test_system": "NCI-N87 gastric cancer cells", "details": "at 200 μg/mL; cited from earlier work"}, "KATO-III cells [3]": {"test_system": "KATO-III cells", "test": "Cell cycle arrest analysis, PI flow cytometry", "format": "cell-based", "details": "MF 7.5, 15 and 30 μg/mL, from 24 h exposure onwards, P < 0.01", "how_it_was_run": "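KATO-III cells at 5 × 10⁵ per well in 6-well plates were exposed to test compound (0, 7.5, 15 and 30 μg/mL final) or 1 % (v/v) DMSO for 24, 48 and 72 h (37 °C, 5 % CO₂). Cells were trypsinized and washed in cold PBS, then fixed in 70 % ethanol on ice for 30 min. They were treated with RNase A (100 μg/mL, 30 min, 37 °C) and stained with PI (50 μg/mL). Flow cytometry recorded 10,000 events per sample, in triplicate.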"}, "CASP3": {"test_system": "CASP3", "test": "RT-qPCR transcript expression, CASP3", "format": "cell-based", "details": "KATO-III, MF 30 μg/mL or doxorubicin 1.14 μg/mL"}, "CTSB": {"test_system": "CTSB", "test": "RT-qPCR transcript expression, CTSB", "format": "cell-based", "details": "KATO-III, MF 30 μg/mL"}, "KATO-III cell line": {"test_system": "KATO-III cell line", "test": "Cell viability by MTT assay, KATO-III", "format": "cell-based", "details": "for IC50: Homo sapiens, KATO III, read-out: IC50 on KATO-III"}, "KATO-III cells [4]": {"test_system": "KATO-III cells", "test": "Cell imaging", "format": "cell-based", "how_it_was_run": "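KATO-III cells at 5 × 10⁵ per well in 6-well plates were left for 16 h, then given test compound (7.5, 15 or 30 μg/mL), doxorubicin (1.14 μg/mL) or 1 % (v/v) DMSO for 24, 48 and 72 h. Culture was at 37 °C, 5 % CO₂, humidified. Morphology was viewed by light microscopy with camera imaging at 100× and 200×.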"}, "COX2": {"test_system": "COX2", "test": "RT-qPCR transcript expression, COX2", "format": "cell-based", "details": "KATO-III, MF 30 μg/mL or doxorubicin 1.14 μg/mL"}, "NFkB": {"test_system": "NFkB", "test": "RT-qPCR transcript expression, NFkB", "format": "cell-based", "details": "KATO-III, MF 30 μg/mL or doxorubicin 1.14 μg/mL"}, "BCL-2": {"test_system": "BCL-2", "test": "RT-qPCR transcript expression, BCL-2", "format": "cell-based", "details": "KATO-III, 48 h (doxorubicin: from 48 h onwards); MF 30 μg/mL or doxorubicin 1.14 μg/mL"}, "KATO-III cells [5]": {"test_system": "KATO-III cells", "test": "Programmed cell death, annexin V/PI flow cytometry", "format": "cell-based", "details": "for Q2 late apoptotic cells (annexin V+ PI+): 72 h"}, "[6]": {"test_system": "WI-38 normal lung fibroblast cell line", "test": "Cell viability by MTT assay, WI-38", "format": "cell-based", "details": "Homo sapiens, read-out: IC50 on WI-38"}, "[7]": {"test_system": "MCF-7 breast cancer cell line", "details": "MF from Lisotrigona furua propolis; cited from earlier work"}, "[8]": {"test_system": "LU-1 lung cancer cell line", "details": "MF from Lisotrigona furua propolis; cited from earlier work"}, "CASP7": {"test_system": "CASP7", "test": "RT-qPCR transcript expression, CASP7", "format": "cell-based", "details": "KATO-III, MF 30 μg/mL or doxorubicin 1.14 μg/mL"}, "[9]": {"test_system": "Caco-2, KB, SK-MEL-28 and HN30 cancer cells", "details": "SK-MEL-28, HN30; cited from earlier work"}}, "note": "Read-outs that look alike come from different tables or passages of the source."}
{"smiles": "O=c1c(O)c(-c2ccc(O)c(O)c2)oc2cc(O)cc(O)c12", "note": "[quercetin]", "values": [{"measurement": "IC50", "setting": "[1]", "value": 160, "unit": "µM"}]}
{"smiles": "O=C1C[C@@H](c2ccccc2)Oc2cc(O)cc(O)c21", "note": "[pinocembrin]", "values": [{"measurement": "cytotoxic activity", "setting": "[2]", "value": 72.5, "unit": "%"}]}
{"smiles": "C/C(=C\\CC[C@@H](C)[C@H]1CC[C@@]2(C)[C@@H]3CC[C@H]4C(C)(C)[C@@H](O)CC[C@@]45C[C@@]35CC[C@]12C)C(=O)O", "note": "[Compound 2, mangiferolic acid]", "values": [{"measurement": "cell cycle arrest", "setting": "KATO-III cells [3]", "value": "induced detectable levels of cell cycle arrest at the sub-G1 phase and S phase population"}, {"measurement": "CASP3 transcript expression level vs control", "setting": "CASP3; 48 h", "value": "significant upregulation"}, {"measurement": "CASP3 transcript expression level vs control", "setting": "CASP3; 72 h", "value": "increased in gene expression compared to control cells"}, {"measurement": "CTSB transcript expression level vs control", "setting": "CTSB; 48 h", "value": "significant upregulation"}, {"measurement": "CTSB transcript expression level vs control", "setting": "CTSB; 72 h", "value": "only a slight increase compared to control cells"}, {"measurement": "IC50", "setting": "KATO-III cell line; 24 h", "value": 16, "unit": "µg/mL"}, {"measurement": "IC50", "setting": "KATO-III cell line; 48 h", "value": 12, "unit": "µg/mL"}, {"measurement": "IC50", "setting": "KATO-III cell line; 72 h", "value": 4.78, "unit": "µg/mL"}, {"measurement": "morphology of KATO-III cells", "setting": "KATO-III cells [4]; 15 μg/mL, 24 and 48 h", "value": "No significant change in the morphology"}, {"measurement": "morphology of KATO-III cells", "setting": "KATO-III cells [4]; 30 μg/mL, 48 h, 100× magnification", "value": "lower density of cells"}, {"measurement": "COX2 transcript expression level vs control", "setting": "COX2; 24 h", "value": "upregulated"}, {"measurement": "COX2 transcript expression level vs control", "setting": "COX2; 48 h", "value": "significant upregulation"}, {"measurement": "COX2 transcript expression level vs control", "setting": "COX2; 72 h", "value": "increased in gene expression compared to control cells"}, {"measurement": "NFkB transcript expression level vs control", "setting": "NFkB; 24 h", "value": "upregulated with significant increased"}, {"measurement": "NFkB transcript expression level vs control", "setting": "NFkB; 48 h", "value": "significant upregulation"}, {"measurement": "NFkB transcript expression level vs control", "setting": "NFkB; 72 h", "value": "increased in gene expression compared to control cells"}, {"measurement": "BCL-2 transcript expression level vs control", "setting": "BCL-2", "value": "remained the same as in control cells"}, {"measurement": "Q2 late apoptotic cells (annexin V+ PI+)", "setting": "KATO-III cells [5]; MF 15 μg/mL, listed as MF", "value": "slightly increased level of apoptotic cells"}, {"measurement": "IC50", "setting": "[6]; WI-38, 24 h", "value": 22, "unit": "µg/mL"}, {"measurement": "IC50", "setting": "[6]; WI-38, 48 h", "value": 13.7, "unit": "µg/mL"}, {"measurement": "IC50", "setting": "[6]; WI-38, 72 h", "value": 11.6, "unit": "µg/mL"}, {"measurement": "IC50 against MCF-7", "setting": "[7]", "value": 62.85, "unit": "µg/mL"}, {"measurement": "IC50 against LU-1", "setting": "[8]", "value": 13.33, "unit": "µg/mL"}, {"measurement": "CASP7 transcript expression level vs control", "setting": "CASP7; 48 h", "value": "significant upregulation"}, {"measurement": "CASP7 transcript expression level vs control", "setting": "CASP7; 72 h", "value": "increased in gene expression compared to control cells"}]}
{"smiles": "CC(C)=CCc1c(O)cc2oc3cc(O)c(O)c(CC=C(C)C)c3c(=O)c2c1O", "note": "[gamma-mangostin]", "values": [{"measurement": "migration of cancer cells", "setting": "[9]", "value": "inhibited the migration"}]}
{"smiles": "COc1c(O)cc2oc3cc(O)c(CC=C(C)C)c(O)c3c(=O)c2c1CC=C(C)C", "note": "[alpha-mangostin]", "values": [{"measurement": "migration of cancer cells", "setting": "[9]", "value": "inhibited the migration"}]}
{"smiles": "COc1cccc2c1C(=O)c1c(O)c3c(c(O)c1C2=O)C[C@@](O)(C(=O)CO)C[C@@H]3O[C@H]1C[C@H](N)[C@H](O)[C@H](C)O1", "note": "[Doxorubicin, doxorubicin, reference compound]", "values": [{"measurement": "CASP3 transcript expression level vs control", "setting": "CASP3; 48 h", "value": "significantly up-regulated"}, {"measurement": "CASP3 transcript expression level vs control", "setting": "CASP3; 72 h", "value": "significantly up-regulated"}, {"measurement": "IC50", "setting": "KATO-III cell line; 24 h", "value": 1.55, "unit": "µg/mL"}, {"measurement": "IC50", "setting": "KATO-III cell line; 48 h", "value": 1.43, "unit": "µg/mL"}, {"measurement": "IC50", "setting": "KATO-III cell line; 72 h", "value": 0.56, "unit": "µg/mL"}, {"measurement": "fold higher cytotoxicity than compounds 1 and 2", "setting": "KATO-III cell line; both cancer and normal cell lines", "value": "> 5", "unit": "fold"}, {"measurement": "morphology of KATO-III cells", "setting": "KATO-III cells [4]; 1.14 μg/mL, 72 h", "value": "clear loss of cell density"}, {"measurement": "morphology of KATO-III cells", "setting": "KATO-III cells [4]; 1.14 μg/mL, after 48 h", "value": "cell shrinkage and blebbing"}, {"measurement": "COX2 transcript expression level vs control", "setting": "COX2; 24 h", "value": "no significant difference"}, {"measurement": "NFkB transcript expression level vs control", "setting": "NFkB; 24 h", "value": "no significant difference"}, {"measurement": "BCL-2 transcript expression level vs control", "setting": "BCL-2", "value": "slightly decreased (but not significant)"}, {"measurement": "Q1 early apoptotic cells (annexin V+ PI−)", "setting": "KATO-III cells [5]; doxorubicin 1.14 μg/mL, 48 h", "value": "significantly enhanced level of early apoptosis"}, {"measurement": "Q2 late apoptotic cells (annexin V+ PI+)", "setting": "KATO-III cells [5]; doxorubicin 1.14 μg/mL", "value": "significantly higher compared to the control (P < 0.01)"}, {"measurement": "IC50", "setting": "[6]; WI-38, 24 h", "value": 0.78, "unit": "µg/mL"}, {"measurement": "IC50", "setting": "[6]; WI-38, 48 h", "value": 0.09, "unit": "µg/mL"}, {"measurement": "IC50", "setting": "[6]; WI-38, 72 h", "value": 0.02, "unit": "µg/mL"}, {"measurement": "CASP7 transcript expression level vs control", "setting": "CASP7; 24 h", "value": "slightly increase"}, {"measurement": "CASP7 transcript expression level vs control", "setting": "CASP7; 48 h", "value": "significantly up-regulated"}, {"measurement": "CASP7 transcript expression level vs control", "setting": "CASP7; 72 h", "value": "significantly up-regulated"}]}
